# From ChEMBL document CHEMBL1139871, “Selective urokinase-type plasminogen activator inhibitors. 4. 1-(7-sulfonamidoisoquinolinyl)guanidines” (J Med Chem, 2007)
# Biological target: Tissue-type plasminogen activator (Homo sapiens, UniProt P00750)
# Experiment: Inhibition of human tPA
# In short: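 Human one-chain tPA 0.4 µg/mL (final) with 0.1 mg/mL tPA stimulator, preincubated 15 min at 37 °C with inhibitor in 75 mM Tris pH 8.1, 50 mM NaCl. Then 0.4 mM S-2288 (H-D-Ile-Pro-Arg-pNA) added, 60 min at 37 °C. A405 read after preincubation and after substrate incubation, background subtracted. IC50 from % inhibition vs concentration. Ki = IC50/(1+[S]/Km), Km 250 µM.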
# Tissue-type plasminogen activator, sequence (P00750 whole entry): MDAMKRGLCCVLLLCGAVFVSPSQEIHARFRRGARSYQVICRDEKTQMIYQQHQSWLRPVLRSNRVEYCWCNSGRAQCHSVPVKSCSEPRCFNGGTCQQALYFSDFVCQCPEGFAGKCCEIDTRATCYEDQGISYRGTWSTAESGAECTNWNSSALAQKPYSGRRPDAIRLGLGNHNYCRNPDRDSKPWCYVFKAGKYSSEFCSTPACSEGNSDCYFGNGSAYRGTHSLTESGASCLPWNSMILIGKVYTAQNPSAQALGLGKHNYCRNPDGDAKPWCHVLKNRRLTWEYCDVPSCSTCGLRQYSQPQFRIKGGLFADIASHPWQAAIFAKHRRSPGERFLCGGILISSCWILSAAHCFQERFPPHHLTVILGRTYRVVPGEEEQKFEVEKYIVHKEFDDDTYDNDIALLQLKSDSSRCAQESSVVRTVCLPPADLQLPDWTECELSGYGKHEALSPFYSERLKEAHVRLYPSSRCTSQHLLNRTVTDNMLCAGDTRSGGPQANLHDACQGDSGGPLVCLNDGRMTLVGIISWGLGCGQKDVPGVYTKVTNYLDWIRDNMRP
row,SMILES,Ki
1,NC(N)=Nc1ncc(Cl)c2ccc(S(=O)(=O)N(CC(=O)O)Cc3ccccc3)cc12,> 100 µM
2,CN(C)CCN(C1(C(=O)O)CCCC1)S(=O)(=O)c1ccc2c(Cl)cnc(N=C(N)N)c2c1,23 µM
3,NC(N)=Nc1ncc(Cl)c2ccc(S(=O)(=O)NC3(C(=O)NCCO)CCCC3)cc12,108 µM
4,NC(N)=Nc1ncc(Cl)c2ccc(S(=O)(=O)NC3(C(=O)N4CCOCC4)CCCC3)cc12,34.4 µM
5,CC(C)[C@H](NS(=O)(=O)c1ccc2c(Cl)cnc(N=C(N)N)c2c1)C(=O)O,> 100 µM
6,CC(C)(C)[C@@H](NS(=O)(=O)c1ccc2c(Cl)cnc(N=C(N)N)c2c1)C(=O)O,> 100 µM
7,NC(N)=Nc1ncc(Cl)c2ccc(S(=O)(=O)N3CCC[C@H]3C(=O)O)cc12,> 100 µM
8,CN1CCN(C(=O)C2(NS(=O)(=O)c3ccc4c(Cl)cnc(N=C(N)N)c4c3)CCCC2)CC1,34.7 µM
9,NC(N)=Nc1ncc(Cl)c2ccc(S(=O)(=O)NC3(C(=O)O)CCOCC3)cc12,> 100 µM
10,CCOC(=O)C1(NS(=O)(=O)c2ccc3c(Cl)cnc(N=C(N)N)c3c2)CCCC1,23 µM

# Biological target: T1, Plasminogen (Homo sapiens, UniProt P00747)
# Experiment: Inhibition of human plasmin at 100 uM
# In short: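 Human plasmin (0.7 µg/mL) preincubated with inhibitor for 15 min at 37 °C in 75 mM Tris pH 8.1, 50 mM NaCl. Then incubated with 0.2 mM Chromozym-PL for 30 min at 37 °C. Absorbance read at 405 nm, background at time zero subtracted, and percent inhibition calculated.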
# T1 sequence (P00747 97-580 limits assumed): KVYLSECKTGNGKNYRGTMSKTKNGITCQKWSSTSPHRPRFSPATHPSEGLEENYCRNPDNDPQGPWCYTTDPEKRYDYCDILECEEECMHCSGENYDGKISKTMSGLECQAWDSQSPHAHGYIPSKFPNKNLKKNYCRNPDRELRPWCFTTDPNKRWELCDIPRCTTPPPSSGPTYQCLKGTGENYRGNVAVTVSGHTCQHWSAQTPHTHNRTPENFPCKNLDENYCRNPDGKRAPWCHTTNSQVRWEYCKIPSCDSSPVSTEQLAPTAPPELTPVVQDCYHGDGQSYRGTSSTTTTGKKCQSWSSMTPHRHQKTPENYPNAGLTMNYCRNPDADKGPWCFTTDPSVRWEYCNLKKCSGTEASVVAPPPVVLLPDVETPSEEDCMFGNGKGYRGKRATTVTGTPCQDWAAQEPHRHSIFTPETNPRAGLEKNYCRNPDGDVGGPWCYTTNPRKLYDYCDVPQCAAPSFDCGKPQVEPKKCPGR
# T1 sequence (P00747 581-810 limits assumed): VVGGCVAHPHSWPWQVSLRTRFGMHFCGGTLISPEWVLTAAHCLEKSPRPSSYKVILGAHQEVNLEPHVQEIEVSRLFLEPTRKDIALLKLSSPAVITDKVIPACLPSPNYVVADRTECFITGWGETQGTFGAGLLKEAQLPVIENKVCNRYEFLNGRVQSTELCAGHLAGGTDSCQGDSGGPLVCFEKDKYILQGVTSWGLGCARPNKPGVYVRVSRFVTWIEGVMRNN
row,SMILES,inhibition
1,CCOC(=O)C1(NS(=O)(=O)c2ccc3c(Cl)cnc(N=C(N)N)c3c2)CCCC1,< 50%

# Biological target: T1, Plasminogen
# Experiment: Inhibition of human plasmin
# In short: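 Human plasmin 0.7 µg/mL with 0.2 mM Chromozym-PL and varied inhibitor in Tris pH 8.1/NaCl buffer. Preincubated 15 min at 37 °C, then 30 min at 37 °C with substrate. A405 background-subtracted, % inhibition plotted for IC50.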
row,SMILES,Ki
1,C[C@H](NS(=O)(=O)c1ccc2c(Cl)cnc(N=C(N)N)c2c1)C(=O)O,15 µM
2,CN(C)CCNC(=O)C1(NS(=O)(=O)c2ccc3c(Cl)cnc(N=C(N)N)c3c2)CCCC1,> 100 µM
3,NC(N)=Nc1ncc(Cl)c2ccc(S(=O)(=O)N(CC(=O)O)Cc3ccccc3)cc12,> 100 µM
4,CN(C)CCN(C1(C(=O)O)CCCC1)S(=O)(=O)c1ccc2c(Cl)cnc(N=C(N)N)c2c1,32 µM
5,NC(N)=Nc1ncc(Cl)c2ccc(S(=O)(=O)NC3(C(=O)NCCO)CCCC3)cc12,> 100 µM
6,CN1CCC(NS(=O)(=O)c2ccc3c(Cl)cnc(N=C(N)N)c3c2)(C(=O)O)CC1,71 µM
7,NC(N)=Nc1ncc(Cl)c2ccc(S(=O)(=O)NC3(C(=O)N4CCOCC4)CCCC3)cc12,> 30 µM
8,CC(C)[C@H](NS(=O)(=O)c1ccc2c(Cl)cnc(N=C(N)N)c2c1)C(=O)O,45 µM
9,CC(C)(C)[C@@H](NS(=O)(=O)c1ccc2c(Cl)cnc(N=C(N)N)c2c1)C(=O)O,> 100 µM
10,NC(N)=Nc1ncc(Cl)c2ccc(S(=O)(=O)N3CCC[C@H]3C(=O)O)cc12,> 100 µM
11,CN1CCN(C(=O)C2(NS(=O)(=O)c3ccc4c(Cl)cnc(N=C(N)N)c4c3)CCCC2)CC1,65 µM
12,NC(N)=Nc1ncc(Cl)c2ccc(S(=O)(=O)NC3(C(=O)O)CCOCC3)cc12,41 µM
13,CCOC(=O)C1(NS(=O)(=O)c2ccc3c(Cl)cnc(N=C(N)N)c3c2)CCCC1,> 100 µM

# Biological target: Urokinase-type plasminogen activator (Homo sapiens, UniProt P00749)
row,SMILES,Ki
1,NC(N)=Nc1ncc(Cl)c2ccc(S(=O)(=O)N3CCC[C@@H]3CO)cc12,0.16 µM
2,NC(N)=Nc1ncc(Cl)c2ccc(S(=O)(=O)NC3(CO)CCCC3)cc12,0.067 µM
3,C[C@H](NS(=O)(=O)c1ccc2c(Cl)cnc(N=C(N)N)c2c1)C(=O)O,0.021 µM
4,CN(C)CCNC(=O)C1(NS(=O)(=O)c2ccc3c(Cl)cnc(N=C(N)N)c3c2)CCCC1,0.03 µM
5,CC(C)(CNS(=O)(=O)c1ccc2c(Cl)cnc(N=C(N)N)c2c1)C(=O)O,0.043 µM
6,NC(N)=Nc1ncc(Cl)c2ccc(S(=O)(=O)N3CCOCC3)cc12,0.33 µM
7,NC(N)=Nc1ncc(Cl)c2ccc(S(=O)(=O)N(CC(=O)O)Cc3ccccc3)cc12,0.035 µM
8,NC(N)=Nc1ncc(Cl)c2ccc(S(=O)(=O)NC3(C(=O)NCCO)CCCC3)cc12,0.01 µM
9,NC(=O)[C@H]1CCCN1S(=O)(=O)c1ccc2c(Cl)cnc(N=C(N)N)c2c1,0.054 µM
10,C[C@@H](NS(=O)(=O)c1ccc2c(Cl)cnc(N=C(N)N)c2c1)C(=O)O,0.028 µM
11,CN1CCC(NS(=O)(=O)c2ccc3c(Cl)cnc(N=C(N)N)c3c2)(C(=O)O)CC1,0.011 µM
12,NC(N)=Nc1ncc(Cl)c2ccc(S(=O)(=O)N3CC(C(=O)O)C3)cc12,0.33 µM
13,NC(N)=Nc1ncc(Cl)c2ccc(S(=O)(=O)NC3(C(=O)N4CCOCC4)CCCC3)cc12,0.0016 µM
14,CC(C)[C@H](NS(=O)(=O)c1ccc2c(Cl)cnc(N=C(N)N)c2c1)C(=O)O,0.066 µM
15,CC(C)(C)[C@@H](NS(=O)(=O)c1ccc2c(Cl)cnc(N=C(N)N)c2c1)C(=O)O,0.022 µM
16,CN1CCN(S(=O)(=O)c2ccc3c(Cl)cnc(N=C(N)N)c3c2)CC1,0.55 µM
17,NC(N)=Nc1ncc(Cl)c2ccc(S(=O)(=O)N3CCC[C@H]3C(=O)O)cc12,0.111 µM
18,CN1CCN(C(=O)C2(NS(=O)(=O)c3ccc4c(Cl)cnc(N=C(N)N)c4c3)CCCC2)CC1,0.0014 µM
19,CCOC(=O)C1(NS(=O)(=O)c2ccc3c(Cl)cnc(N=C(N)N)c3c2)CCCC1,0.014 µM
